Measured values: PubChem BioAssay
Inconclusive results are not listed. Activity calls are given as the source filed them.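 Rule for the calls, unless noted: active = viability at or below 27.92% in each of two runs, the all-compound median minus 4 SD; inconclusive = no clear call, values can overlap the other calls; inactive = the rest.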

How the values were obtained:
[1] = S. cerevisiae growth inhibition in permissive medium (OD615), pilot counter-assay for S. cerevisiae lifespan shortening project, permissive growth control (AID 705;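 active = growth inhibition above 25% in both replicates, a cutoff set 3 SD above the mean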); details: OD615, 24 h, at 10 µM, hits give high values
Summary of the method: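 System: Engineered DeaD yeast | Buffer or medium: SC raffinose/galactose permissive medium | Incubation: Cells pre-grown 4 h, then 24 h compound exposure, 30 °C humidified | Measured by: Absorbance (optical density) at 615 nm | Read-out: Reduction in yeast growth (OD615)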

[2] = S. cerevisiae growth inhibition in restrictive medium, OD615, pilot screen, restrictive growth control, yeast lifespan reduction project (AID 706;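 active = growth inhibition above a set limit, 3 SD over mean compound inhibition, in both replicates, cut at about 43% in these data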;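 note: modified DeaD lifespan yeast strain shifted to restrictive glucose medium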); details: OD615, 48 h, at 10 µM, hits give high values
Summary of the method: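 Material: modified S. cerevisiae; Medium: glucose-based CSMM-D restrictive medium; Compound dosing: one concentration, 10 µM final, 0.25% DMSO; Incubation: 48 h compound exposure at 30 °C; Measured by: OD615.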

[3] = doxorubicin toxicity protection in MRP-1 cells – H69AR cells, CellTiter-Glo, duplicate, MRP-1 activator project, pilot screen (AID 807;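 active = viability increase at or above a cutoff of the median across tested compounds plus 3 SD, cut at about 8.5% in these data, passing the limit was not always enough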;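 note: compound pretreatment 18-22 h then 72 h combined with doxorubicin; 0% = doxorubicin alone and 100% = vehicle without doxorubicin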); details: H69AR viability with doxorubicin, CellTiter-Glo luminescence; at 10 µM; hits give high values
[4] = viability of PTEN-null HCT116 cells – cell-based, HCT116 clonal line, CellTiter-Glo, pilot screen (AID 824); details: HCT116 PTEN-deleted viability, 60 h, at 10 µM, hits give low values;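 note: 0% = 20 µM Hyamine control and 100% = vehicle cell control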
[5] = RAM pathway blockade in budding yeast – dse1pr::URA3 reporter, 5-FOA selection, pilot screen (AID 869;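 active = inhibition over a set limit, the all-compound mean plus 3 SD, in both replicate runs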;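 note: 0% = DMSO wells with no growth and 100% = 10 µM 1-NA-PP1 with full growth; RAM network block rescues cells from 5-FOA so hits raise OD615 growth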); details: S. cerevisiae dse1pr::URA3 5-FOA growth, OD615, 2 d; at 10 µM; hits give high values; strain carries analog-sensitive mutant Cbk1 kinase
[6] = RAM signaling pathway blockade in yeast – S. cerevisiae, Pdr1DBD-CYC8 efflux-inhibited sensitized strain, primary screen (AID 1298;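 active = RAM network inhibition above 8.4% in each of two replicates, 3 SD over the compound average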;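 note: 0% = DMSO untreated cells without growth and 100% = 10 µM 1-NA-PP1 full growth; higher means more yeast growth rescued from 5-FOA killing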); details: S. cerevisiae cbk1-as DSE1-URA3 strain, 5-FOA growth OD615, 2 d; at 50 µM; hits give high values

Cn1c(=O)oc2cc(S(=O)(=O)N3CCCC(C(=O)NCc4ccc5c(c4)OCO5)C3)ccc21 (stereo unspecified)
inactive: growth inhibition [1] -7.5% | growth inhibition [2] 6.97% | viability increase [3] -7.5% | viability [4] 36.4% | inhibition [5] 3.25% | RAM network inhibition [6] 8.39%

CCCCn1c(=NC(=O)c2ccco2)c(C(=O)OCC)cc2c(=O)n3ccccc3nc21
active: viability [4] 20.3%
inactive: growth inhibition [1] 1.16% | growth inhibition [2] 6.8% | viability increase [3] -6.94% | inhibition [5] 0.795% | RAM network inhibition [6] 1.9%

CCCOc1nc2c(c(=O)n(C)c(=O)n2C)n1Cc1cccc2ccccc12
inactive: growth inhibition [1] -12.5% | growth inhibition [2] -0.875% | viability increase [3] -4.04% | viability [4] 57.7% | inhibition [5] 0.84% | RAM network inhibition [6] 1.64%

O=C(NCc1ccco1)c1ccc(CN2CCOCC2)cc1
inactive: growth inhibition [1] -5.32% | growth inhibition [2] 1.69% | viability increase [3] -3.13% | viability [4] 105% | inhibition [5] 2.41% | RAM network inhibition [6] 2.2%

CCc1cc(=O)oc2cc(OCC(=O)OC)c(Cl)cc12
inactive: growth inhibition [1] -4.85% | growth inhibition [2] 1.34% | viability increase [3] -2.39% | viability [4] 101% | inhibition [5] 0.695% | RAM network inhibition [6] 4.51%

Cc1cc(C(=O)NC(C)c2ccncc2)no1 (stereo unspecified)
inactive: growth inhibition [1] -12.9% | growth inhibition [2] 8.19% | viability increase [3] -2.15% | viability [4] 90.3% | inhibition [5] 1.55% | RAM network inhibition [6] 0.72%

O=C(Nc1ccc(F)cc1)c1cc(S(=O)(=O)N2CCCCC2)cs1
inactive: growth inhibition [1] -4.36% | growth inhibition [2] 5.66% | viability increase [3] -2.46% | viability [4] 61.1% | inhibition [5] 2.75% | RAM network inhibition [6] -0.1%

O=C(O)CCC(=O)CCC(=O)c1ccc(Cl)cc1
inactive: growth inhibition [1] 8.94% | growth inhibition [2] -2.93% | viability increase [3] -1.69% | viability [4] 94.3% | inhibition [5] -0.55% | RAM network inhibition [6] 5.32%

CCn1c(C)c2c(C)nnc(C)c2c1C
inactive: growth inhibition [1] -7.03% | growth inhibition [2] -3.61% | viability increase [3] -3.11% | viability [4] 91.5% | inhibition [5] 1.05% | RAM network inhibition [6] -0.52%

Cc1ccc(C(=O)NCCNC(=O)CN2CCCC2)cc1
inactive: growth inhibition [1] -7.48% | growth inhibition [2] 3.55% | viability increase [3] -0.66% | viability [4] 103% | inhibition [5] 2.21% | RAM network inhibition [6] 5.7%

Cc1ccsc1C(=O)OCC(=O)c1cc2ccccc2o1
inactive: growth inhibition [1] -18.1% | growth inhibition [2] -10.8% | viability increase [3] -2.86% | viability [4] 97.3% | inhibition [5] 1.28% | RAM network inhibition [6] 1.03%

C=C(C)Cn1c(CCCNC(=O)CC)nc2ccccc21
inactive: growth inhibition [1] -5.08% | growth inhibition [2] 14.8% | viability increase [3] -1.27% | viability [4] 96% | inhibition [5] 1.54% | RAM network inhibition [6] -0.92%

CC(c1ccccc1F)n1cc(C(=O)NCCc2ccco2)nn1 (stereo unspecified)
inactive: growth inhibition [1] -12.9% | growth inhibition [2] -9.79% | viability increase [3] -4.02% | viability [4] 76.3% | inhibition [5] 0.72% | RAM network inhibition [6] 0.46%

N#Cc1ccc(Sc2nc3ccccc3[nH]2)cc1C#N
inactive: growth inhibition [1] -7.23% | growth inhibition [2] 4.58% | viability increase [3] -5.02% | viability [4] 89.8% | inhibition [5] 2.44% | RAM network inhibition [6] 1.9%

COC(=O)CNC(=O)Cn1cnc2sc(C)c(S(=O)(=O)N3CCC(C)CC3)c2c1=O
inactive: growth inhibition [1] -2.79% | growth inhibition [2] 12.7% | viability increase [3] -3.93% | viability [4] 99.2% | inhibition [5] 1.11% | RAM network inhibition [6] 0.37%

CCC(C)NC(=O)c1cn(C)c(=O)c2cc(OC)c(OC)cc12 (stereo unspecified)
inactive: growth inhibition [1] -6.39% | growth inhibition [2] -12.4% | viability increase [3] -3.24% | viability [4] 99.7% | inhibition [5] 1.1% | RAM network inhibition [6] 5.28%

Cc1csc(SCC(=O)c2ccc(S(=O)(=O)N3CCOCC3)cc2)n1
inactive: growth inhibition [1] 0.36% | growth inhibition [2] 21.8% | viability increase [3] -3.72% | viability [4] 98.2% | inhibition [5] 0.265% | RAM network inhibition [6] 7.03%

O=C(Oc1c(Cl)cc(Cl)c2cccnc12)N1CCCCC1
inactive: growth inhibition [1] -11.5% | growth inhibition [2] -7.42% | viability increase [3] -3.65% | viability [4] 77.5% | inhibition [5] 0.535% | RAM network inhibition [6] -1.03%

CCOC(=O)N1CCN(C(=O)CN(C2CCCCC2)S(=O)(=O)c2ccc(C)cc2)CC1
inactive: growth inhibition [1] -13.9% | growth inhibition [2] -3.6% | viability increase [3] -4.47% | viability [4] 97.3% | inhibition [5] 1.92% | RAM network inhibition [6] -1.07%

Cc1oc(-c2cccc(Cl)c2)nc1CN1CCC(C(=O)N2CCN(c3ccccn3)CC2)CC1
inactive: growth inhibition [1] -5.81% | growth inhibition [2] -1.31% | viability increase [3] -7.36% | inhibition [5] 0.99% | RAM network inhibition [6] 4.79%
active: viability [4] 27%

CCN(CC)C(=O)c1cn(C)c(=O)c2cc(OC)c(OC)cc12
inactive: growth inhibition [1] -12.1% | growth inhibition [2] -8.38% | viability increase [3] -4.4% | viability [4] 98.8% | inhibition [5] 0.515% | RAM network inhibition [6] -1.59%

COc1ccc(N2C(=O)CCC(C(=O)N3CCCCCC3)C2c2ccc(OC)c(OC)c2)cc1 (stereo unspecified)
inactive: growth inhibition [1] -2.31% | growth inhibition [2] 12.9% | viability increase [3] -1.38% | viability [4] 99% | inhibition [5] 0.735% | RAM network inhibition [6] 4.47%

c1ccc(-c2noc(-c3cccnc3)n2)cc1
inactive: growth inhibition [1] 5.9% | growth inhibition [2] 2.4% | viability increase [3] -3.8% | viability [4] 95.2% | inhibition [5] -0.04% | RAM network inhibition [6] 3.95%

CC1(C)CC(=O)C(C=NC2CC(C)(C)NC(C)(C)C2)=C(O)C1
inactive: growth inhibition [1] -1.6% | growth inhibition [2] -7.89% | viability increase [3] 0.22% | viability [4] 95.5% | inhibition [5] 1.82% | RAM network inhibition [6] 4.6%

CCCCN1C(=O)C(O)(CC(=O)c2ccco2)c2cc(Br)ccc21 (stereo unspecified)
active: viability [4] 11.5%
inactive: growth inhibition [1] 2.79% | growth inhibition [2] 2.35% | viability increase [3] -6.26% | inhibition [5] -0.765% | RAM network inhibition [6] -1.34%

COC(=O)C(CC(C)C)Oc1ccc2c(C)cc(=O)oc2c1 (stereo unspecified)
inactive: growth inhibition [1] -10.5% | growth inhibition [2] 5.8% | viability increase [3] -2.47% | viability [4] 92.6% | inhibition [5] 1.14% | RAM network inhibition [6] 1.38%

CCOC(=O)C1CCN(C(=O)c2oc3ccc(S(=O)(=O)N4CC(C)CC(C)C4)cc3c2C)CC1 (stereo unspecified)
inactive: growth inhibition [1] 1.57% | growth inhibition [2] -4.64% | viability increase [3] -6.15% | viability [4] 52.7% | inhibition [5] -1.02% | RAM network inhibition [6] 5.32%

NC(=O)CCn1nc(-c2ccccc2)c2ccccc2c1=O
inactive: growth inhibition [1] 6.63% | growth inhibition [2] 13.7% | viability increase [3] -2.48% | viability [4] 96.8% | inhibition [5] 0.31% | RAM network inhibition [6] 0%

O=C(CSc1nc(-c2ccncc2)nn1CC(=O)N1CCCCC1)NC1CCCC1
inactive: growth inhibition [1] -4.01% | growth inhibition [2] -16.2% | viability increase [3] -4.19% | viability [4] 88% | inhibition [5] 1.07% | RAM network inhibition [6] -1.59%

Cc1cccc(N(C)C(=O)CCS(=O)(=O)c2cccc3nonc23)c1
inactive: growth inhibition [1] -5.82% | growth inhibition [2] 0.54% | viability increase [3] -4.98% | viability [4] 96.3% | inhibition [5] 1.06% | RAM network inhibition [6] 5.74%

O/N=C1/C2C3CC4C5C3C1C5C1(OCCO1)C42 (stereo unspecified)
inactive: growth inhibition [1] -8.1% | growth inhibition [2] -16.9% | viability increase [3] -1.45% | viability [4] 99% | inhibition [5] 1.39% | RAM network inhibition [6] 3.89%

CCOC(=O)c1ccc(NC(=O)N(CC)CC)cc1
inactive: growth inhibition [1] -7.39% | growth inhibition [2] -1.5% | viability increase [3] -0.97% | viability [4] 97.4% | inhibition [5] 0.865% | RAM network inhibition [6] 2.51%

COc1ccc(C2C(C(=O)N3CCN(c4ccccc4F)CC3)c3ccccc3C(=O)N2C)cc1 (stereo unspecified)
inactive: growth inhibition [1] -12.2% | growth inhibition [2] -6.36% | viability increase [3] -5.64% | viability [4] 74.3% | inhibition [5] 1.3% | RAM network inhibition [6] 4.16%

CCn1c(=O)c2c3c(sc2n2c(SCc4ccc(F)cc4)nnc12)CCCC3
inactive: growth inhibition [1] -17.7% | growth inhibition [2] -16.7% | viability increase [3] -7.59% | inhibition [5] 2.28% | RAM network inhibition [6] 3.4%
active: viability [4] 25.7%

Oc1ccc(C=NCC2COc3ccccc3O2)cc1 (stereo unspecified)
inactive: growth inhibition [1] -7.84% | growth inhibition [2] 2.85% | viability increase [3] -5.39% | viability [4] 85.3% | inhibition [5] 1.54% | RAM network inhibition [6] -2.56%

CC(=O)N1CCN(S(=O)(=O)c2ccc(C)cc2)C1c1ccc(N(C)C)cc1 (stereo unspecified)
inactive: growth inhibition [1] 4.58% | growth inhibition [2] 1.53% | viability increase [3] -2.16% | viability [4] 97.1% | inhibition [5] 1.61% | RAM network inhibition [6] 4.14%

Cc1ccc(N(CC(=O)NC2CC3CCC2C3)S(C)(=O)=O)cc1C (stereo unspecified)
inactive: growth inhibition [1] -2.18% | growth inhibition [2] -4.39% | viability increase [3] -2.03% | viability [4] 96.8% | inhibition [5] 1.26% | RAM network inhibition [6] 5.17%

CCOCCCNC(=O)C(c1ccc(Cl)cc1)N1CCC2(CC1)OCCO2 (stereo unspecified)
inactive: growth inhibition [1] -11.4% | growth inhibition [2] -20.9% | viability increase [3] -1.08% | viability [4] 98% | inhibition [5] 1.17% | RAM network inhibition [6] 1.59%

CC(=O)c1c(C(C)=O)c(C)n(-c2nc(-c3ccccc3)c(C)s2)c1C
inactive: growth inhibition [1] 0.235% | growth inhibition [2] -11% | viability increase [3] -2.37% | viability [4] 91.4% | inhibition [5] 1.21% | RAM network inhibition [6] 4.01%

COc1ccc(CNC(=O)CSc2nnnn2-c2ccc(O)cc2)cc1
inactive: growth inhibition [1] -0.35% | growth inhibition [2] -9.08% | viability increase [3] -4.35% | viability [4] 98.6% | inhibition [5] 2.5% | RAM network inhibition [6] 3.74%

O/N=C1\CCCc2oc3c(c21)CCCC3
inactive: growth inhibition [1] -7.12% | growth inhibition [2] -2.73% | viability increase [3] -1.84% | viability [4] 97.5% | inhibition [5] 2.48% | RAM network inhibition [6] 1.89%
